Many of the other results were omitted from the sample, so hits are more common in it than they were.
Insulin prom act – activators of insulin promoter-driven GFP, primary screen, imaging, TRM-6 cells (human fetal islet line), eGFP reporter, cell count; activation, % at 2 µM; plate-scaled: unstimulated 0, stimulated control 100; actives 0.81% (n = 130,000);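 active = activation at 2 µM above a set limit, confirmed on inspection of the cell images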;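 note: share of cells whose green reporter signal exceeds an intensity cutoff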
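System – TRM-6 insulin promoter–eGFP reporter cells · Probe or stimulus – 0.75 µM tamoxifen as reporter inducer · Dosing – single-point 2 µM compound dose · Incubation – tamoxifen pre-incubation 15 h overnight, then compound exposure 48 h at 37 °C · Measured by – fixed-cell fluorescence microscopy, eGFP plus Hoechst · Evaluation – percent GFP-positive cells normalized to per-plate controls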
Numbers without * were called inactive; [ ] = dose if it differs, or a comment.

For Cc1ccc(OCn2c(=O)sc3ccccc32)cc1 the results were Insulin prom act 437*.
For Cc1cc(C(=O)OCC(=O)c2c(N)n(C)c(=O)n(C)c2=O)c(C)n1-c1ccccc1 the results were Insulin prom act -8.
`CCOC(=O)/C=C1\NC(C)(C)Cc2cc(OC)c(OC)cc21` gave Insulin prom act -72.
For Cc1ccc(-c2cc(C(=O)NCC3CCCO3)no2)cc1 (configuration not stated) the results were Insulin prom act 9.
For O=C(Nc1cccs1)Nc1ccc(Br)cc1F the results were Insulin prom act -70.
For CCSC(SCC)[C@H](O)[C@@H](O)[C@H](O)[C@H](O)CO the results were Insulin prom act 5.
Screening CC1CCCCN1Cc1cnc(Cl)s1 (configuration not stated) returned Insulin prom act 3.
`COc1ccc(CSCC(=O)N/N=C/c2ccccc2O)cc1` gave Insulin prom act -75.
Screening O=[N+]([O-])c1ccc(N/N=C/c2ccc[nH]2)cc1 returned Insulin prom act 245*.
Cc1ccn(C(=O)c2cc3c(C)nn(-c4ccccc4)c3s2)n1 was read as Insulin prom act 3.
Screening Cc1ccc(C(=O)OCC2OC3OC(C)(C)OC3C2O)cc1 (configuration not stated) returned Insulin prom act 10.
For CNC(=O)N(c1ccccc1)c1ccccc1 the results were Insulin prom act -7.
Screening CCOc1ccc(N/C=C/C(=O)c2ccc3ccccc3c2)c([N+](=O)[O-])c1 returned Insulin prom act 5.
Screening O=C(Cc1nc(-c2ccc([N+](=O)[O-])cc2)cs1)Nc1ccccc1 returned Insulin prom act 193*.
`CCOc1ccc(CNC(=S)N/N=C\c2ccc([N+](=O)[O-])cc2)cc1` gave Insulin prom act 0.
For O=C(NC12CC3CC(CC(C3)C1)C2)c1ccc(-c2ccccc2Cl)o1 the results were Insulin prom act 219*.
Screening O=C(Nc1ccccc1N1CCOCC1)c1cccnc1 returned Insulin prom act 8.
`COC(=O)c1c(NC(=S)Nc2ccccc2Cl)sc(C)c1C` gave Insulin prom act 3.
Screening C=C(Br)Cn1c(CC(C)C)nc2ccccc21 returned Insulin prom act 9.
CCCCCc1nnc(NC(=O)C2COc3ccccc3O2)s1 (configuration not stated) was read as Insulin prom act 0.
`CC(C)CCNC(=S)Nc1ccccc1F` gave Insulin prom act -3.
COc1ccc(N2CCN(C(=O)CCCn3c(=O)[nH]c4cc(Cl)ccc4c3=O)CC2)cc1 was read as Insulin prom act -74.
For c1ccc(CC(Nc2ccccn2)c2ccccc2)cc1 (configuration not stated) the results were Insulin prom act 0.
`O=C(CCc1ccccc1)NNC(=O)C1CCCCC1` gave Insulin prom act -8.
Screening O=C(NCC(c1cccnc1)N1CCN(c2ccc(F)cc2)CC1)c1cccc(Cl)c1 (configuration not stated) returned Insulin prom act 7.
COc1ccccc1/C=C/C(=O)NCC(=O)N/N=C(\CCC(=O)O)c1ccccc1 was read as Insulin prom act 9.
`COc1cc(/C=N/NC(=O)c2ccncc2)ccc1OCc1cnc(Cl)s1` gave Insulin prom act 240*.
O=C(CN1C(=O)c2ccccc2S1(=O)=O)NCc1cccnc1 was read as Insulin prom act -7.
Cc1ccc(Oc2ccccc2/C=N/O)cc1 was read as Insulin prom act 7.
Screening Cc1cc(/C=C(\C#N)C(=O)NCc2ccco2)c(C)[nH]1 returned Insulin prom act -6.
For CC(C(=O)NC1=NCCS1)N1C(=O)C2CC=CCC2C1=O (configuration not stated) the results were Insulin prom act 121*.
For CN(C)C(=O)COc1ccc2cc(-c3ccccc3)c(=O)oc2c1 the results were Insulin prom act -27.
O=C(N/N=C/C=C/c1ccccc1)c1ccc(Br)cc1 was read as Insulin prom act 10.
c1cc2c3c(cccc3c1)C(N1CCN(C3=Nc4cccc5cccc3c45)CC1)=N2 was read as Insulin prom act -7.
Screening O=C(CN1CCCc2ccccc21)NCc1ccccc1Cl returned Insulin prom act 9.
For CCOC(=O)N1CCC(=NNC(=O)c2cc3ccccc3cc2O)CC1 the results were Insulin prom act 8.
COC(=O)C1CCN(C(=O)CCCOc2ccccc2)CC1 was read as Insulin prom act 123.
For N=C(N)SCc1ccccc1Cl the results were Insulin prom act 0.
CN(C)CCCNC(=O)C(=O)NCC1CCCO1 (configuration not stated) was read as Insulin prom act 294*.
O=C(c1ccccc1)c1ccc(OCC(O)CN2CCOCC2)cc1 (configuration not stated) was read as Insulin prom act 233.
Screening CCC(CC)C(=O)c1c[nH]c(C(=O)NCCCn2ccnc2)c1 returned Insulin prom act -3.
For Cn1ccnc1SCC(=O)Nc1ccc2nc(SCC(=O)NC3CC3)sc2c1 the results were Insulin prom act 7.
For COc1ccc(OC)c2sc(N(CCN(C)C)C(=O)c3cc(Cl)sc3Cl)nc12 the results were Insulin prom act 283*.
COc1ccccc1N(C(=O)c1ccncc1)c1nc(-c2ccc([N+](=O)[O-])cc2)cs1 was read as Insulin prom act 5.
Screening C=CCn1c(C(C)NC(=O)c2ccccc2C)n[nH]c1=S (configuration not stated) returned Insulin prom act -3.
Screening CCn1c(=O)cc(OCC(=O)Nc2cc(C)ccn2)c2ccccc21 returned Insulin prom act 6.
Screening CC1(C(=O)O)Oc2cccnc2NC1=O (configuration not stated) returned Insulin prom act 409*.
COc1cc(/C=N/NC(=O)c2ccoc2C)cc(OC)c1OC was read as Insulin prom act 3.
For C/C(CC(=O)NCCCN1CCOCC1)=N\NC(=O)COc1ccc(Cl)cc1 the results were Insulin prom act -4.
For O=C(Nc1c2c(nc3ccccc13)CCCC2)c1cccc([N+](=O)[O-])c1 the results were Insulin prom act 380*.
Screening Cc1ccc(N2CC(C(N)=O)CC2=O)cc1C (configuration not stated) returned Insulin prom act 543*.
For CN(C)c1ccc(/C=C2\C(=O)N(c3ccc([N+](=O)[O-])cc3)N=C2N2CCOCC2)cc1 the results were Insulin prom act 71.
Screening CCOc1ccccc1NC(=S)NNS(=O)(=O)c1c(C)cc(C)cc1C returned Insulin prom act 8.
For CCCCOc1ccc(OCCCC)c2c1NC1(N2)C(=O)N(C(C)=O)c2ccccc21 the results were Insulin prom act -73.
O=C(CSc1nnnn1C1CCCC1)NCc1ccc2c(c1)OCO2 was read as Insulin prom act -8.
For CC(C)OC(=O)CCNc1n[nH]c(=O)[nH]c1=O the results were Insulin prom act 543*.
Screening CCOc1cccc(C(=O)NC2CCCCC2)c1 returned Insulin prom act 147.
`N#CC1=C(N)SC(N)=C(C#N)C1c1ccoc1` gave Insulin prom act 32.

Source: PubChem
